From paper PMC4956519 (Journal of chromatography. B, Analytical technologies in …, 2016)
Where a SMILES comes first, the peptide text is derived from it.

Assay type: in vivo, mice
Summary of the method: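 Adult male C57BL/6J mice (20–25 g), single i.v. injection 10 mg/kg in 10% Solutol in saline; 5 mice per time point killed at 2, 5, 15, 30, 60 min, cardiac blood centrifuged for plasma. Plasma precipitated with ice-cold acetonitrile containing internal standard, supernatant diluted with water; C8 reversed-phase LC-MS/MS, positive-ion MRM m/z 578.1→217.1/245.0; calibration 0.5–500 ng/mL; non-compartmental analysis.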

[1] = male, C57BL/6J, mouse, plasma, iv, 10 mg/kg

O=C1N[C@H](Cc2c[nH]c3ccccc23)C(=O)N[C@@H](Cc2ccccc2)C(=O)N2CCC[C@@H]2C(=O)N[C@H]1Cc1ccccc1 [[D-Trp]CJ-15,208, cyclo[Phe-D-Pro-Phe-D-Trp]] (HELM PEPTIDE1{F.[dP].F.[dW]}$PEPTIDE1,PEPTIDE1,1:R1-4:R2$$$V2.0)
Time to almost complete elimination from plasma (10 mg/kg i.v. to mice, LC-MS/MS): ≤ 1 h
AUC0-t (male C57BL/6J mice, 10 mg/kg i.v., plasma, LC-MS/MS, non-compartmental analysis, 5 mice per time point): 19124.7 ng·min/mL
AUC(0-inf) [1]: 337 ng·h/mL
C0 [1]: 1130 ng/mL
Cmax [1]: 1020 ng/mL
Vd [1]: 10.1 L/kg
clearance [1]: 494 mL/min/kg
half-life [1]: 14.2 min
Decline of plasma concentration (within 15 minutes after 10 mg/kg i.v. to mice, LC-MS/MS): over 50%
